Compounds with a hit are over-represented: about 1.6% of the library has one in this group of screens.
TCR-CD3 inh = inhibitors of human TCR-CD3 interaction | TAMRA-labeled TCR probe fluorescence, biochemical | inhibition, % at 9.4 µM | 360,000 tested, 0.37% active; in the data active means inhibition above about 19%;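 further: recombinant mutant TCR 2C K166C tagged with TAMRA read by polarization; 0% = receptor in buffer alone and 100% = receptor with positive control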
PABP FP inh = PABP-poly(A) binding inhibition; P11940; PABP-poly(A) RNA binding, fluorescence polarization; calls only at 35 µM; 290,000 tested, 1% active; AID 2014;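 further: calls also rest on retests at 20 µM and on dose response follow-up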
Target sequence (P11940 whole entry, looked up): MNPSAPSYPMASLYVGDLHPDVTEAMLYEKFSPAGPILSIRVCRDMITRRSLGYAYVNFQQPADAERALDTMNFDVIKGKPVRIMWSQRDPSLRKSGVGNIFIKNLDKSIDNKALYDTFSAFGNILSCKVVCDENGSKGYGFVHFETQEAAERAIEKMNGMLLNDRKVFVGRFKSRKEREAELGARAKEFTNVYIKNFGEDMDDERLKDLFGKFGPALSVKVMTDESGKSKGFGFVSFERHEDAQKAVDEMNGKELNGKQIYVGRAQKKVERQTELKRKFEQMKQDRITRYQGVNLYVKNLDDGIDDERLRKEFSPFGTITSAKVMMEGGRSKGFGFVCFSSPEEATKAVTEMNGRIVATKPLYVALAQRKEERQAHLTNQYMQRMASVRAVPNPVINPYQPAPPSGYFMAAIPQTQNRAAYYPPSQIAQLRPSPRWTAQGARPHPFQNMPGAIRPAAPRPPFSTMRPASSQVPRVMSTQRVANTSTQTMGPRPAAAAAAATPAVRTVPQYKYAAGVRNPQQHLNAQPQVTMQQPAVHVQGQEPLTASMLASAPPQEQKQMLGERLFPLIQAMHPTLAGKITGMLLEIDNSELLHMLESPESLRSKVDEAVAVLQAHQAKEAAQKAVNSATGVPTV
RBBP9 inhibitor = blocks human serine hydrolase RBBP9. 220,000 tested, 0.2% active. recombinant RBBP9, FP-Rh probe fluorescence polarization. O75884. inhibition, % at 7.94 µM. AID 1515;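 active means inhibition above the campaign mean of all tested compounds plus 3 SD, cut at about 14% in these data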;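 further: plate controls were DMSO wells with RBBP9 for no effect and wells lacking RBBP9 protein for full effect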
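Measured by: FP readout at 525/598 nm; material: recombinant human RBBP9; also added: Serine-hydrolase probe FP-Rh, 375 nM pre-mixing; medium: Tris buffer pH 8.0, NaCl, Pluronic; replication: one well per compound; doses: one concentration, 7.94 µM nominal, 0.794% DMSO; timing: preincubation 30 min plus labeling 45 min at 25 °C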
eIF4H inh = inhibitors of RNA binding by human eIF4H; Q15056; eIF4H fluorescence polarization binding assay; inhibition, % at 35 µM; 290,000 tested, 0.94% active;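 further: calls also rest on retests at 20 µM and on dose response follow-up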
PABP1 MLLE inh = blocks PAM2 peptide binding to the PABP1 MLLE domain. P11940. GST-MLLE / FITC-PAM2 fluorescence polarization. inhibition, % at 20 µM. 360,000 tested, 0.36% active. AID 588489; in the data active means inhibition above about 35%, passing the limit was not always enough;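 further: plate controls were DMSO wells with GST-MLLE for no effect and wells lacking GST-MLLE protein for full effect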
RBBP9 inh conf = human RBBP9 inhibition, confirmation. shares compounds with RBBP9 inhibitor. recombinant RBBP9, FP-Rh probe fluorescence polarization. 410 tested, 36% active. inhibition, % at 7.94 µM;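 active means inhibition above the hit cutoff derived for the primary screen, cut at about 15% in these data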;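 further: 0% = RBBP9 with DMSO and 100% = wells lacking RBBP9 protein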
* hit, by the source's call. Unless noted, how the calls were made is not given here.

How did CC(C)C(C(=O)O)N1C(=O)/C(=C/c2cccn2C)SC1=S (stereo not given) do in these assays?
TCR-CD3 inh: 6; PABP FP inh: inactive; RBBP9 inhibitor: -4; eIF4H inh: inconclusive; PABP1 MLLE inh: -137

What do the screens show for `COc1cc(/C=C2\C(=O)N(c3ccc(NC(C)=O)cc3)N=C2c2ccccc2)ccc1O`?
TCR-CD3 inh: -11; PABP FP inh: inactive; RBBP9 inhibitor: -3; eIF4H inh: -1; PABP1 MLLE inh: -70

Results for C=CCCC1CN(Cc2ccc(OC)cc2)S(=O)(=O)c2c(cccc2Sc2ccc(OC)c(OC)c2)O1 (stereo not given) ?
TCR-CD3 inh: 0

What do the screens show for `Cc1cc(C)c(S(=O)(=O)Nc2cc(SCC(=O)O)c(O)c3ccccc23)cc1C`?
PABP FP inh: inactive; RBBP9 inhibitor: 16*; eIF4H inh: 13; RBBP9 inh conf: 49*

Results for Nc1nc(-c2cccnc2)nn1C(=O)CCc1ccccc1 ?
TCR-CD3 inh: -4; RBBP9 inhibitor: 14*; PABP1 MLLE inh: 1; RBBP9 inh conf: 6

Results for COc1cc2c(c(OC)c1OC)C1(CCCCC1)CC2NS(=O)(=O)C(C)C (stereo not given) ?
TCR-CD3 inh: 5

How did c1ccc(Nc2ccc(NCCc3c[nH]c4ccccc34)cc2)cc1 do in these assays?
TCR-CD3 inh: -10

How did O=C(NC(c1ccc(Cl)cc1)c1cc(Cl)c2cccnc2c1O)c1cccnc1 (stereo not given) do in these assays?
TCR-CD3 inh: -5; PABP FP inh: active; RBBP9 inhibitor: -5; eIF4H inh: inconclusive; PABP1 MLLE inh: -2

What do the screens show for `CCCCCCCCN1C(=O)[C@@H](CC(=O)N2CCSCC2)C[C@@]2(C(=O)OC)C1=C[C@H](C1CCCC1)O[C@@H]2C`?
TCR-CD3 inh: 12

Results for O=C(Oc1ccc(C(=S)N2CCC(O)CC2)cc1)c1ccc(Cl)cc1 ?
TCR-CD3 inh: -2; PABP FP inh: inactive; RBBP9 inhibitor: 20*; eIF4H inh: -8; PABP1 MLLE inh: 6; RBBP9 inh conf: 29*

How did COc1ccc(-c2ccc3c(n2)CCCN3S(=O)(=O)c2ccccc2C)cc1 do in these assays?
TCR-CD3 inh: 5

How did O=[N+]([O-])c1ccccc1C1Nc2cccc3cccc(c23)N1 do in these assays?
TCR-CD3 inh: 8; PABP FP inh: inactive; RBBP9 inhibitor: 32*; eIF4H inh: 53; PABP1 MLLE inh: 22; RBBP9 inh conf: 27*

Results for CCc1cc(C(=O)OC)c(NC(=O)CC2Nc3cc(C)c(C)cc3NC2=O)s1 (stereo not given) ?
TCR-CD3 inh: 5; PABP FP inh: inactive; RBBP9 inhibitor: -7; eIF4H inh: 0; PABP1 MLLE inh: -32

What do the screens show for `CCc1cc(/C(Cc2csc(C)n2)=N/O)c(O)cc1O`?
TCR-CD3 inh: -5; PABP FP inh: inactive; RBBP9 inhibitor: 31*; eIF4H inh: -10; PABP1 MLLE inh: -6; RBBP9 inh conf: 22*

What do the screens show for `COc1ccc(/C=N/N=C2/NC(=O)C(CC(=O)NC(N)=O)S2)cc1` (stereo not given)?
TCR-CD3 inh: -2; PABP FP inh: inactive; RBBP9 inhibitor: 6; eIF4H inh: 0; PABP1 MLLE inh: -1

Results for O=S1(=O)CC(N2CCCC2)CN1Cc1cn(Cc2ccc(C(F)(F)F)cc2)nn1 (stereo not given) ?
TCR-CD3 inh: 8

How did O=C(CN1C(=O)NC2(CCOc3ccccc32)C1=O)c1ccc(F)c(F)c1 (stereo not given) do in these assays?
TCR-CD3 inh: 8; PABP1 MLLE inh: 12

What do the screens show for `C=CCn1c(SCC(=O)Nc2ccc(O)cc2)nc2sc(C)c(C)c2c1=O`?
TCR-CD3 inh: 5; PABP1 MLLE inh: 6

Results for CCC(NS(=O)(=O)c1ccc(C)cc1)C(=O)Nc1ccc(NC(C)=O)cc1 (stereo not given) ?
TCR-CD3 inh: 4; PABP FP inh: inactive; RBBP9 inhibitor: 16*; eIF4H inh: -1; PABP1 MLLE inh: 1; RBBP9 inh conf: 7

How did CCc1cc(=O)oc2c(CN3CCCC3)c(O)c(Cl)cc12 do in these assays?
TCR-CD3 inh: 1; PABP FP inh: inactive; RBBP9 inhibitor: -4; eIF4H inh: 47; PABP1 MLLE inh: 5

How did CCC(C)(C)NC(=O)/C=C/c1cccs1 do in these assays?
TCR-CD3 inh: 4; PABP FP inh: inactive; RBBP9 inhibitor: 18*; eIF4H inh: -5; PABP1 MLLE inh: 4; RBBP9 inh conf: 6

What do the screens show for `Cc1ccc(NCCCCO)cc1C`?
TCR-CD3 inh: -3; PABP FP inh: inactive; RBBP9 inhibitor: 17*; eIF4H inh: -4; PABP1 MLLE inh: -2; RBBP9 inh conf: 7

What do the screens show for `Oc1ccc(NC(=S)N=Nc2c(O)[nH]c3ccccc23)cc1`?
TCR-CD3 inh: 3; PABP FP inh: inactive; RBBP9 inhibitor: 16*; eIF4H inh: 8; PABP1 MLLE inh: 52*; RBBP9 inh conf: 19*

How did CN(C)c1ccc(Nc2nc(-c3cccnc3)cs2)cc1 do in these assays?
TCR-CD3 inh: -1; PABP FP inh: inactive; RBBP9 inhibitor: 20*; eIF4H inh: -9; PABP1 MLLE inh: -44; RBBP9 inh conf: 22*

Results for O=C(Nc1cccc(NC(=O)c2cc([N+](=O)[O-])ccc2Cl)n1)c1cc([N+](=O)[O-])ccc1Cl ?
PABP1 MLLE inh: -11

What do the screens show for `C[C@@H]1CN([C@@H](C)CO)C(=O)c2ccccc2-c2ccccc2CO[C@@H]1CN(C)Cc1ccc(Cl)c(Cl)c1`?
TCR-CD3 inh: 3

Results for CCNc1c2c3c(cccc3n(C)c1=O)C(=O)c1ccccc1-2 ?
PABP FP inh: inconclusive; RBBP9 inhibitor: 22*; eIF4H inh: inconclusive; RBBP9 inh conf: 37*

What do the screens show for `Cc1ccc(NC(=S)N/N=C2\CC(C)(C)Oc3ccc(O)cc32)cc1`?
TCR-CD3 inh: -4; PABP FP inh: inactive; RBBP9 inhibitor: 17*; eIF4H inh: -2; PABP1 MLLE inh: 29; RBBP9 inh conf: 11

Results for CC(C)C(=O)N(c1cc2sc(=O)oc2c2ccccc12)S(=O)(=O)c1cccs1 ?
TCR-CD3 inh: -5; PABP FP inh: inactive; RBBP9 inhibitor: 32*; eIF4H inh: -2; PABP1 MLLE inh: 18; RBBP9 inh conf: 11

Results for C=CCn1c(=O)c2c(C)c(C)sc2n2c(Nc3ccc(OC)cc3)nnc12 ?
TCR-CD3 inh: 8; PABP FP inh: inactive; RBBP9 inhibitor: 16*; eIF4H inh: 11; PABP1 MLLE inh: 1; RBBP9 inh conf: 4

How did COc1ccc(NC(=S)NNc2ccc(S(=O)(=O)Nc3ccccc3C(=O)O)cc2[N+](=O)[O-])cc1 do in these assays?
TCR-CD3 inh: 1; PABP FP inh: inactive; RBBP9 inhibitor: 22*; eIF4H inh: -2; PABP1 MLLE inh: 36; RBBP9 inh conf: 15*

How did COc1ccc(Sc2cccc3c2S(=O)(=O)N([C@H](C)c2ccccc2)C[C@@H](COCc2ccccc2)O3)cc1OC do in these assays?
TCR-CD3 inh: -10

Results for O=C(COC(=O)/C=C/c1cccs1)Nc1nc(-c2cccc(Br)c2)cs1 ?
TCR-CD3 inh: -1; PABP FP inh: inactive; RBBP9 inhibitor: 17*; eIF4H inh: -6; PABP1 MLLE inh: -19; RBBP9 inh conf: 27*

How did CCOC(=O)c1c(C)oc2c(CC(=O)c3ccccc3)c(Cl)c(O)c(O)c12 do in these assays?
TCR-CD3 inh: -6; PABP FP inh: inactive; RBBP9 inhibitor: 16*; eIF4H inh: -1; PABP1 MLLE inh: -32; RBBP9 inh conf: 13

From PubChem BioAssay
